This assay can be described thus: Inhibition of recombinant HIV integrase strand transfer activity. More on the design: species or system Human immunodeficiency virus. The method in brief: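 Recombinant integrase (2 µM) prebound to biotinylated donor DNA (0.66 µM) on streptavidin SPA beads, 5 min 37 °C in 25 mM MOPS pH 7.2, 23 mM NaCl, 10 mM MgCl₂, 10 mM DTT, 10% DMSO. Beads washed and resuspended to 570 nM integrase. Compound (6.7% DMSO final) preincubated 60 min 37 °C. Then [³H] target DNA at 7 nM final added, run 25–45 min 37 °C, EDTA-quenched, read by SPA. Means ± SE.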

pIC50: −log10 of the molar value.

Usually pIC50 stands for the IC50 on a negative log10 scale, so that one unit is a factor of ten.

For `COC(=O)c1c(O)c2ncsc2n(C(C)C)c1=O`, the pIC50 was 4.96. With `O=C(NCc1ccc(F)cc1)c1c(O)c2ncsc2n(-c2ccccc2)c1=O` the figure was 6.40; with `O=C(NCc1ccc(F)cc1)c1c(O)c2ncsc2n(-c2cccc([N+](=O)[O-])c2)c1=O`, 4.77. The value for `Cn1c(=O)c(C(=O)NCc2ccc(F)cc2)c(O)c2nc(Cc3ccc(F)cc3)sc21` was 3.82. The value for `COC(=O)c1c(O)c2ncsc2n(-c2cccc(SC)c2)c1=O` was less than 3.30; that for `CS(=O)(=O)c1cccc(-n2c(=O)c(C(=O)NCc3ccc(F)cc3)c(O)c3ncsc32)c1` was 6.03; that for `COc1ccc(-n2c(=O)c(C(=O)NCc3ccc(F)cc3)c(O)c3ncsc32)cc1` was 6.00. With `O=C(/C=C(\O)c1nc[nH]n1)c1ccc(Cc2ccc(F)cc2)o1` [S-1360], the pIC50 is 6.80. The value for `COC(=O)c1c(O)c2ncsc2n(-c2ccccc2)c1=O` was less than 3.30. With `O=C(NCc1ccc(F)cc1)c1c(O)c2nc(Cc3ccc(F)cc3)sc2n(-c2ccccc2)c1=O` the figure was 5.40; with `COC(=O)c1c(O)c2ncsc2n(-c2ccc(OC)cc2)c1=O`, less than 3.30; with `Cn1c(=O)c(C(=O)NCc2ccc(Cl)cc2)c(O)c2ncsc21`, 5.68. With `COc1ccc(Cn2c(=O)c(C(=O)NCc3ccc(F)cc3)c(O)c3ncsc32)cc1` the figure was 5.40. For `CCn1c(=O)c(C(=O)NCc2ccc(F)cc2)c(O)c2ncsc21`, the negative logarithm of the IC50 (pIC50) was 7.52. With `CCn1c(=O)c(C(=O)OC)c(O)c2ncsc21` the figure was 5.91; with `CSc1cccc(-n2c(=O)c(C(=O)NCc3ccc(F)cc3)c(O)c3ncsc32)c1`, 5.15; with `COC(=O)c1c(O)c2ncsc2n(C)c1=O`, less than 3.30.

In the case of `COC(=O)c1c(O)c2nc(Cc3ccc(F)cc3)sc2n(C)c1=O`, the pIC50 is 4.46. With `COC(=O)c1c(O)c2nc(Cc3ccc(F)cc3)sc2n(-c2ccccc2)c1=O` the figure was 3.55. The value for `CC(C)n1c(=O)c(C(=O)NCc2ccc(F)cc2)c(O)c2ncsc21` was 6.72. As for `O=C(NCc1ccc(F)cc1)c1c(O)c2ncsc2[nH]c1=O`, the pIC50 was 5.82. With `COC(=O)c1c(O)c2ncsc2[nH]c1=O`, the pIC50 is less than 3.30. On to `O=C(NCc1ccc(F)cc1)c1c(O)c2ncsc2n(-c2cccc(C(F)(F)F)c2)c1=O`, for which the pIC50 is 5.15. With `C[S+]([O-])c1cccc(-n2c(=O)c(C(=O)NCc3ccc(F)cc3)c(O)c3ncsc32)c1` (stereo not drawn) the figure was 5.70. Take `COC(=O)c1c(O)c2ncsc2n(-c2cccc([N+](=O)[O-])c2)c1=O`: the pIC50 is less than 3.30.

For `COC(=O)c1c(O)c2ncsc2n(-c2cccc(C(F)(F)F)c2)c1=O`, the pIC50 was less than 3.30. As for `Cn1c(=O)c(C(=O)NCc2ccc(F)cc2)c(O)c2ncsc21`, the pIC50 is 6.15. With `COC(=O)c1c(O)c2ncsc2n(Cc2ccc(OC)cc2)c1=O` the figure was 5.38.

(Values after ChEMBL document CHEMBL1138871, “Synthesis and HIV-integrase strand transfer inhibition activity of 7-hydroxy[1,3]thiazolo[5,4-b]pyridin-5(4H)-ones” (Bioorg Med Chem Lett, 2006).)
